In the library only some 2.3% were active in any assay of this set; here they are far more common.
TRPC4 agonist – activators of mouse TRPC4 channel. HEK293 TRPC4beta/mu-opioid, Fluo4 calcium fluorescence; stronger effect = higher value. B-score at 10 µM. 310,000 compounds, 0.49% hits. AID 2237;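 active means B-score above 5 SD of library B-scores, and initial fluorescence ratio not above library mean plus 5 SD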;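 further: positive B-score marks a calcium rise read as TRPC4 activation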
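Technique: kinetic Fluo4 calcium fluorescence; Test system: TRPC4beta and mu-opioid receptor HEK293 stable cells; Measure: B-scored integrated calcium fluorescence ratio; Benchmarks: low control buffer alone, high control maximal DAMGO; Schedule: 45 min room-temperature Fluo4 loading, 110 s read.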
TRPC6 inh – inhibitors of mouse TRPC6 channel; HEK293-TRPC6, membrane potential dye, ACh-evoked depolarization; stronger effect = lower value; B-score at 10 µM; 310,000 compounds, 1.1% hits; AID 2553;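 active means B-score under library mean minus 3 SD, initial fluorescence not abnormally high, positive integrated signal ratio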;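 further: B-score derived from integrated fluorescence ratio over the kinetic read; more negative B-score means stronger inhibition of depolarization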
TRPC6 activator – activators of mouse TRPC6 channel; B-score at 10 µM; 310,000 compounds, 0.13% hits; HEK293-TRPC6 membrane potential dye fluorescence; stronger effect = higher value;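 active means B-score of the integrated fluorescence ratio above library mean plus 3 SD, and starting fluorescence ratio within library mean plus 5 SD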;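 further: higher score means more depolarization so channel activation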
TRPC4 block – blocks the mouse TRPC4 cation channel; HEK293 TRPC4beta/mu-opioid, DAMGO-evoked Fluo4 calcium flux; stronger effect = lower value; AID 2247; Q9QUQ5; 300,000 compounds, 0.39% hits; B-score at 10 µM;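 active means B-score over 3 SD under the library average, no early fluorescence shift, positive overall ratio signal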
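Material: HEK293 cells with stable TRPC4beta plus mu-opioid receptor expression / Probe or stimulus: DAMGO in two steps, submaximal then maximal / Compound: single concentration per test compound / Technique: kinetic Fluo4 fluorescence imaging of calcium influx / Read-out: per-well B score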
TRPC4 potent – allosteric potentiators of mouse TRPC4 channel | HEK293 TRPC4beta/mu-opioid, DAMGO EC20, Fluo-4 Ca2+ flux; stronger effect = higher value | B-score at 10 µM | 310,000 compounds, 0.42% hits | AID 2227;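 active means B-score of calcium response area above 5 SD of library B-scores, with initial fluorescence ratio within 5 SD of library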
Of the large screens only hits and unclear results are named; the others gave an inactive call.

CCn1c(=N)n(CC(=O)c2ccc(Br)s2)c2ccccc21	TRPC4 block -6
CC(C)c1ccc(C2=NN(c3ccccc3)C(=O)CC2)cc1	TRPC4 potent 11
CCN(CC)CCNC(=O)c1cc2cc3ccc(OC)cc3nc2o1	none
Cc1ccc(C)c(NS(=O)(=O)c2c(C)nn(C)c2C)c1	none
COc1ccc(C2C(C(=O)Nc3ccc(OC)c(OC)c3)c3ccccc3C(=O)N2C)cc1 (stereo not given)	none
CCCCN(CC)CCCNC(=O)c1cc2c(=O)n(CC)c3ccccc3c2s1	none
O=C(O)CC(CC(=O)N1CCN(C(=O)c2ccco2)CC1)c1ccccc1 (stereo not given)	none
COc1ccc(CC(NC(=O)c2ccccc2)C(=O)NCC(=O)O)cc1 (stereo not given)	none
C=CCN(CC(O)c1cccc([N+](=O)[O-])c1)C(C)CCc1ccccc1 (stereo not given)	TRPC4 block -5
CC1CCCCN1CCCNC(=O)c1nn(C)c2c1CSc1ccccc1-2 (stereo not given)	TRPC4 block -7
Cc1ccc(-n2cnn(-c3ccc([N+](=O)[O-])cc3[N+](=O)[O-])c2=O)cc1	TRPC4 block -6
CCOc1ccc(N(CCCCO)C(=S)NC(=O)c2ccc(C)c(Br)c2)cc1	none
CCCN(C(=O)CCOc1ccc(C(C)(C)C)cc1)c1c(N)n(Cc2ccccc2)c(=O)[nH]c1=O	none
[N-]=[N+]=NCC/C=C\C1NS(=O)(=O)OCC1O (stereo not given)	none
Cc1c(C(=O)c2ccccc2C(=O)O)sc2ccccc12	none
NS(=O)(=O)c1ccc(N2N=C(c3ccccc3)CC2c2ccccc2)cc1 (stereo not given)	TRPC4 potent 11
CCOC(=O)C1CCN(c2nc3ccccc3nc2C(C#N)C(=O)OCCOC)CC1 (stereo not given)	TRPC4 block -7
O=C(c1cccc(S(=O)(=O)N2CCN(c3ccccc3)CC2)c1)N1CCCCCCC1	none
CCOc1c(Cl)cc(CNCC(O)c2ccccc2)cc1OC (stereo not given)	TRPC4 block -6
O=C(COc1ccccc1)Nc1cccc(-c2ccc(N3CCOCC3)nn2)c1	none
Cc1ccc(C(=O)NCCCN2CCN(CCCNC(=O)c3ccc(C)cc3)CC2)cc1	none
CCc1cc(Cl)c(OC)c(C(=O)NC[C@@H]2CCCN2CC)c1O	TRPC4 agonist 70
CCn1c(=O)c(C(=O)NNC(=O)c2ccccc2F)c(O)c2ccccc21	TRPC4 agonist 114
CN1CCN(NC(=O)c2cccc(Br)c2)CC1	TRPC4 potent 19
COC(=O)c1ccc(CN2[C@H](C(=O)OC)C[C@@]3(O)[C@@H](O)[C@@H](O)[C@@H](O)C[C@@H]23)cc1	none
CC1Cc2ccccc2N1C(=O)CN1CCCCC1 (stereo not given)	none
CCOC(=O)c1ccc(NC(=S)N(CCN2CCCCCC2)Cc2ccco2)cc1	none
COc1ccccc1N1CCN(C(c2cccs2)C(C)NC(=O)c2cccs2)CC1 (stereo not given)	TRPC4 agonist 84
Cc1ccccc1N1CC(O)(c2cccs2)[N+]2=C1CCCC2 (stereo not given)	TRPC4 block -9
CN(CC(=O)Nc1ccc(F)cc1)C(=O)COC(=O)c1cc(S(=O)(=O)N(C)C)ccc1N1CCCC1	none
CC(Oc1ccc(Cl)cc1Cl)c1nc(-c2ccccn2)no1 (stereo not given)	TRPC4 block -6
CCC(C)(C)n1nnnc1C(c1ccc(O)c(OC)c1)N1CCN(c2nc3ccccc3s2)CC1 (stereo not given)	TRPC4 agonist 58
CC[C@H](C)[C@H](NC(=O)OCc1ccccc1)C(=O)Nc1ccc(NC(C)=O)cc1	none
COc1ccc(C(c2nnnn2C2CCCC2)N2CCN(c3ccccc3)CC2)cc1 (stereo not given)	TRPC4 block -6
CC1CCCN(C2=C(NS(=O)(=O)c3ccc(Br)cc3)C(=O)c3ccccc3C2=O)C1 (stereo not given)	TRPC4 potent 16
CCOCCCn1cnc2c(c1=O)c1nc3ccccc3nc1n2-c1ccc(C)cc1	TRPC4 block -8
Cc1ccc(CNC(=O)Cn2c(=O)c3sccc3n(Cc3ccc([N+](=O)[O-])cc3)c2=O)cc1	none
CCN(CCNC(=O)C1CCCN(c2ncnc3c2nc2n3CCCCC2)C1)Cc1ccccc1 (stereo not given)	TRPC4 potent 19
CCCCCCN1CC(=O)N2Cc3[nH]c4ccccc4c3C[C@H]2C1=O	none
NNC(=O)c1ccc(COCC(F)(F)F)cc1	none
O=C(CCCn1cncn1)N1CCCC(Nc2ccc(F)cc2)C1 (stereo not given)	none
COc1ccc(CCC(=O)N2CCN(c3ccccc3)CC2)cc1OC	none
CCN(CC)CCn1c(NC(=O)c2ccc(Cl)cc2)nc2ccccc21	none
Cc1nn(C(=O)c2cccc([N+](=O)[O-])c2)c(C)c1Sc1ccccc1	TRPC4 block -6
CC(CCN1CCC(n2nccc2NC(=O)c2ccccc2Cl)CC1)c1ccccc1 (stereo not given)	none
CN1CCN(c2ccc(NC(=O)c3ccc(-c4ccc(Br)cc4)o3)cc2)CC1	TRPC4 agonist 48, TRPC4 block -7
COc1cc(OC)c(C2N(C)c3ccccc3N2C)cc1OC	TRPC4 block -6
O=c1oc2ccccc2c(O)c1/C=C1\C=Nc2ccccc21	TRPC4 agonist 85
CC(=O)Nc1ccc(NS(=O)(=O)c2ccccc2)cc1	none
COc1ccc(-c2nc(CN3CCC(C(=O)NC4CCCC4)CC3)c(C)o2)cc1OC	TRPC4 agonist 101
CSCC[C@H](NC(=O)OC(C)(C)C)C(=O)N/N=C/c1cccc2cccnc12	TRPC4 potent 10
O=C(CCl)NC(=O)NC12CC3CC(CC(C3)C1)C2	TRPC4 block -6
Oc1ccc(C(c2nnnn2CCc2ccccc2)N2CCN(c3nc4ccccc4s3)CC2)cc1 (stereo not given)	TRPC4 agonist 77
CCOC(=O)c1cc(C)[nH]c(=O)c1C#N	TRPC4 potent 10
N#Cc1cccc(NC(=O)CNc2cccc(S(=O)(=O)N3CCCCC3)c2)c1	none
CCN1CCN(c2nc(N)c([N+](=O)[O-])c(Nc3ccc(C)c(C)c3)n2)CC1	TRPC4 potent 29
Oc1ccc(CN2CCCCC2)nc1-c1ccccc1	TRPC4 block -6
CCC(NC(=O)Nc1nnc(C(F)(F)F)s1)(C(F)(F)F)C(F)(F)F	TRPC6 inh -6.08
Brc1cccc(CNc2nc3ccccc3n2CCN2CCCCC2)c1	none
CC1=NNC(=O)/C1=C\c1cn(-c2ccccc2)nc1-c1ccccc1	TRPC4 potent 10
CC(C)c1ccc(NC(=O)N(CCc2nc3ccccc3[nH]2)C2CCCC2)cc1	TRPC4 agonist 75, TRPC4 block -7
CCC(=O)c1ccccc1OCCCN1CCC(Cc2ccccc2)CC1	TRPC6 inh -6.5
COC(=O)c1ccccc1NC(=O)C1CCCC1	none
O=C(CCCc1nc(-c2ccccc2)no1)NC1CCCCC1	none
